Screens from PubChem.
Kir21 inh: inhibitors of mouse Kir2.1 inward-rectifier potassium channel | Inward rectifier potassium channel 2 (Mus musculus), P35561 | HEK293-Kir2.1, FluxOR thallium flux fluorescence; stronger effect = lower value | B-score at 10 µM | 310,000 compounds, 0.85% hits | AID 1672, 2009;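 active = fluorescence ratio B-score at or below minus 3 SD of library scores, with starting-brightness B-score within 2 SD, cut at about -4.2 in these data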;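 also: channel flux triggered by added potassium and thallium sulfate stimulus; B-score of peak minus minimum fluorescence over baseline after thallium stimulus; more negative B-score means stronger Kir2.1 block with less thallium influx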
TRPC4 potent: positive allosteric modulators of TRPC4, primary screen, cell-based, mouse TRPC4beta, HEK293 mu-opioid, Fluo-4 calcium; Short transient receptor potential channel 4 (Mus musculus), Q9QUQ5; DAMGO EC20, Fluo-4 Ca2+ flux; stronger effect = higher value; B-score at 10 µM; 310,000 compounds, 0.42% hits;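 active = B-score of calcium response area above 5 SD of library B-scores, with initial fluorescence ratio within 5 SD of library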
Target sequence (Q9QUQ5 whole entry, looked up): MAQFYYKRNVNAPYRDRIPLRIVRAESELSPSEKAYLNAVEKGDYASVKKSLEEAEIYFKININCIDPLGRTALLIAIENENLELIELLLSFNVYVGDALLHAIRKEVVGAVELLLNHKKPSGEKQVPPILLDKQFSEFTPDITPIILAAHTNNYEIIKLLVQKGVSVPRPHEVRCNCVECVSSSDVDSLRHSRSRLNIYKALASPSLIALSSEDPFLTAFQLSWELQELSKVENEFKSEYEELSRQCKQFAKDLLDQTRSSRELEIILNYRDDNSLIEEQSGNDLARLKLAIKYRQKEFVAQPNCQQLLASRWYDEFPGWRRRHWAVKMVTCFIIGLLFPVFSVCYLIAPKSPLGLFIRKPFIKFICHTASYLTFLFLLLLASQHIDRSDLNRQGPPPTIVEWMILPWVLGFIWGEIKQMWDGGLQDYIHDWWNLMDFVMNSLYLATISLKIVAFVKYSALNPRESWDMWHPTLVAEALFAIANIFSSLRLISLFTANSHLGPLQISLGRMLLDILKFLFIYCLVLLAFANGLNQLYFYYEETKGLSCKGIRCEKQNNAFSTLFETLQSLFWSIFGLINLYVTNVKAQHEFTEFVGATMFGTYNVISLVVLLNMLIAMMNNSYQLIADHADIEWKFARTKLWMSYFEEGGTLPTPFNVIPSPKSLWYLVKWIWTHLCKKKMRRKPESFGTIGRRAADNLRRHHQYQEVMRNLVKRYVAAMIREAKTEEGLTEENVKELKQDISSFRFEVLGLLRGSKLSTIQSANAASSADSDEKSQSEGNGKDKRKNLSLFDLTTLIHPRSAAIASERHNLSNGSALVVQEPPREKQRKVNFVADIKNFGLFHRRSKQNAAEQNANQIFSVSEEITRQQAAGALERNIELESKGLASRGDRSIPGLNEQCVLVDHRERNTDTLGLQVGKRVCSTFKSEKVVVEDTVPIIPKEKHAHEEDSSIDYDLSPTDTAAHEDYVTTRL
TRPC4 inh: inhibitors of mouse TRPC4 channel, primary screen, Fluo4 calcium, HEK293 TRPC4beta/mu-opioid cells; Short transient receptor potential channel 4 (Mus musculus), Q9QUQ5; DAMGO-evoked Fluo4 calcium flux; stronger effect = lower value; B-score at 10 µM; 300,000 compounds, 0.39% hits;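 active = B-score over 3 SD under the library average, no early fluorescence shift, positive overall ratio signal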
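Assay system: HEK293 cells with stable TRPC4beta plus mu-opioid receptor expression; Probe or stimulus: DAMGO in two steps, submaximal then maximal; Dosing: single-point compound dosing; Measured by: Fluo4 calcium-dye fluorescence, kinetic read; Read-out basis: B score from integrated Fluo4 fluorescence ratio.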
TRPC6 inhibitor: mouse TRPC6 channel inhibitors, primary screen, cell-based, HEK293, membrane potential dye. ACh-evoked depolarization; stronger effect = lower value. B-score at 10 µM. 310,000 compounds, 1.1% hits. AID 2553, 2010;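 active = B-score under library mean minus 3 SD, initial fluorescence not abnormally high, positive integrated signal ratio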;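 also: B-score derived from integrated fluorescence ratio over the kinetic read; more negative B-score means stronger inhibition of depolarization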
TRPC4 act: activators of mouse TRPC4 channel, primary screen, Fluo4 calcium, HEK293 TRPC4beta/mu-opioid cells | Fluo4 calcium fluorescence; stronger effect = higher value | B-score at 10 µM | AID 2237, 2010 | 310,000 compounds, 0.49% hits | Short transient receptor potential channel 4 (Mus musculus), Q9QUQ5;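 active = B-score above 5 SD of library B-scores, and initial fluorescence ratio not above library mean plus 5 SD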;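 also: positive B-score marks a calcium rise read as TRPC4 activation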
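Assay system: HEK293 stable line with TRPC4beta plus mu-opioid receptor. Times: dye 45 min RT, read 110 s. Measured by: kinetic Fluo4 calcium fluorescence. Measure: B score of integrated ratio. Controls: assay buffer as low control, maximal DAMGO as high control.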
TRPC6 activator: mouse TRPC6 channel activators, primary screen, cell-based, HEK293, membrane potential dye; B-score at 10 µM; 310,000 compounds, 0.13% hits; HEK293-TRPC6 membrane potential dye fluorescence; stronger effect = higher value; Short transient receptor potential channel 6 (Mus musculus), Q61143;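 active = B-score of the integrated fluorescence ratio above library mean plus 3 SD, and starting fluorescence ratio within library mean plus 5 SD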;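 also: higher score means more depolarization so channel activation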
TRPC4 sel inh 2: second check of whether TRPC6 inhibitors also affect mouse TRPC4; HEK293 TRPC4/MOR, membrane potential dye fluorescence; channel activated by saturating DAMGO dose; shares compounds with TRPC6 inhibitor; AID 2776; inhibition, % at 10 µM; 920 compounds, 42% hits;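 active = compounds whose fluorescence signal differed from control wells by over 3 SD, either direction, in both duplicate plates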
TRPC4 spec: mouse TRPC4 modulation by TRPC6 hits, confirmation, selectivity assay for TRPC6 inhibitor project, cell-based, HEK293 TRPC4/mu-opioid, membrane potential dye. shares compounds with TRPC6 inhibitor. membrane potential fluorescence. activity change, negative = inhibition, % at 10 µM. 920 compounds, 61% hits;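 active = rise or fall in signal beyond 3 SD of buffer-only wells in both replicate plates, either sign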;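 also: integrated kinetic ratio of fluorescence range over baseline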
HEK293 MPD ctr 2-1: nonspecific membrane potential effects, parental HEK293, confirmation, counter-screen for TRPC6 inhibitor project, cell-based, second counter screen; shares compounds with TRPC6 inhibitor; parental HEK293 membrane potential dye fluorescence; maximal acetylcholine challenge after compound addition; signal change vs control, % at 10 µM; 920 compounds, 31% hits;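 active = membrane potential signal moving either way by over 3 SD of the maximum-effect control, in both duplicate plates, meaning non-specific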
HEK293 MPD ctr-1: membrane potential modulation in parental HEK293, confirmation, counter-screen for TRPC6 inhibitor project, cell-based; shares compounds with TRPC6 inhibitor; parental HEK293 membrane potential dye fluorescence; membrane potential signal change, % at 10 µM; 920 compounds, 60% hits;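 active = membrane potential signal shifting up or down by more than 3 SD of buffer-only wells, on both duplicate plates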
HEK293 MPD ctr-2: parental HEK293 membrane potential modulation, confirmation, counter-screen for TRPC6 modulator project, cell-based. shares compounds with TRPC6 inhibitor. membrane potential dye fluorescence. membrane potential signal change, % at 10 µM. 2,400 compounds, 51% hits. AID 488924, 2010;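 active = membrane potential signal moves up or down beyond 5 SD from buffer-only wells, on both duplicate plates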
HEK293 MPD ctr 2-2: second check of TRPC6 modulator effects in parental HEK293 cells; inhibition, % at 10 µM; membrane potential dye fluorescence; after compound, maximal acetylcholine stimulation; shares compounds with TRPC6 inhibitor; 2,400 compounds, 14% hits;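 active = membrane potential signal drops by more than 5 SD from the mean control signal, in both duplicate plates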
TRPC4 ctr mod: TRPC4 modulation by TRPC6 hit compounds, confirmation, selectivity assay for TRPC6 modulator project, cell-based, HEK293 TRPC4/mu-opioid, membrane potential dye, mouse; percent change from control (negative = decrease, positive = increase), % at 10 µM; shares compounds with TRPC6 inhibitor; membrane potential fluorescence; 2,400 compounds, 69% hits; AID 488927, 2010;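 active = membrane potential signal moved up or down beyond 5 SD of buffer control wells, in both duplicate plates, actives on both sides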
TRPC4/MOR inh 2: second selectivity test of TRPC6 modulators against mouse TRPC4 | shares compounds with TRPC6 inhibitor | HEK293 TRPC4/mu-opioid, membrane potential dye fluorescence; stimulated with maximal-effect DAMGO | inhibition, % at 10 µM | 2,400 compounds, 55% hits | AID 488928;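 active = drop in membrane potential signal beyond 5 SD of the control wells in both duplicate plates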;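 also: TRPC4 counter screen for TRPC6 hits run under conditions tuned for TRPC6 not TRPC4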
TRPC6 block conf: mouse TRPC6 channel inhibitors, confirmation, HEK293 cells, membrane potential dye, duplicate; shares compounds with TRPC6 inhibitor; ACh-evoked depolarization; inhibition, % at 10 µM; 3,300 compounds, 43% hits; AID 488960, 2010;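 active = fluorescence ratio falls more than 5 SD below the full-stimulation control mean, in both duplicate runs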;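 also: integrated fluorescence ratio of peak minus minimum over baseline after agonist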
TRPC6 act confirm: mouse TRPC6 channel activators, confirmation, HEK293 cells, membrane potential dye, duplicate | shares compounds with TRPC6 inhibitor | HEK293-TRPC6 membrane potential dye fluorescence, FDSS | activation, % at 10 µM | 2,800 compounds, 11% hits | AID 488961, 2010;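 active = ratio signal rise beyond 5 SD above unstimulated control wells' mean, seen in both duplicate runs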
Each line names hits and unclear results; the compound was inactive in the other large screens (follow-up assays come after a bar, where shown). An excerpt weighted towards active compounds, which were near 2.9% of everything screened.

Cc1cccc2sc(N3CCN(C(=O)c4cccs4)CC3)nc12	TRPC6 inhibitor -5.4 | HEK293 MPD ctr-2 inactive | HEK293 MPD ctr 2-2 inactive | TRPC4 ctr mod 14% | TRPC4/MOR inh 2 32% | TRPC6 block conf 47%
O=[N+]([O-])c1cccc(-c2cn3ccccc3n2)c1	none
COC(=O)CSc1nc2sc3c(c2c(=O)n1C1CCCCC1)CCN(C)C3	TRPC6 inhibitor -9.4 | TRPC4 sel inh 2 78% | TRPC4 spec inactive | HEK293 MPD ctr 2-1 inactive | HEK293 MPD ctr-1 -212% | TRPC6 block conf inactive | TRPC6 act confirm inactive
O=c1c2cc(Br)ccc2nc2n1CCCCC2	TRPC6 inhibitor -7.8 | TRPC4 sel inh 2 inactive | TRPC4 spec inactive | HEK293 MPD ctr 2-1 inactive | HEK293 MPD ctr-1 inactive | TRPC6 block conf inactive | TRPC6 act confirm inactive
NC(=O)c1ccc(NC(=O)C#Cc2ccccc2)cc1	none
CCOC(=O)N1CCC(N2CCN(CCC(C)C)C(CCO)C2)CC1 (stereo unspecified)	TRPC6 inhibitor -7.57 | TRPC4 sel inh 2 inactive | TRPC4 spec 9.0% | HEK293 MPD ctr 2-1 -4.0% | HEK293 MPD ctr-1 1.5% | TRPC6 block conf 64.4%
CCOc1ccc(NC(=S)NNC(=O)c2ccc(Br)cc2)cc1	none
CC(C)n1cc(/C=N/Nc2ccc(C(=O)O)cc2)c2ccccc21	none
CCOC(=O)c1cn(CC)c2cc3c(cc2c1=O)OCO3	TRPC6 inhibitor -5.79 | HEK293 MPD ctr-2 -126.0% | HEK293 MPD ctr 2-2 inactive | TRPC4 ctr mod -31.5% | TRPC4/MOR inh 2 32.5% | TRPC6 block conf inactive | TRPC6 act confirm inactive
Cc1nc(N/N=C/c2ccccc2)nc(N(C)c2ccccc2)c1[N+](=O)[O-]	none
O=C(/C=C/c1ccccc1)N1CCCN(C(=O)/C=C/c2ccccc2)CC1	none
CCOc1ccc(NC(=O)CCCN2C(=O)C(c3ccccc3)Oc3cccnc32)cc1 (stereo unspecified)	none
CC(C)CNS(=O)(=O)c1cc2c3c(c1)CCC(=O)N3CCC2	none
Cc1ccc(NC(=O)c2cc([N+](=O)[O-])ccc2NCc2cccnc2)cc1	TRPC6 inhibitor -6.73 | TRPC4 sel inh 2 inactive | TRPC4 spec inactive | HEK293 MPD ctr 2-1 inactive | HEK293 MPD ctr-1 -145.0% | TRPC6 block conf inactive | TRPC6 act confirm inactive
CN(C)c1cc[n+](CC[n+]2ccc(N(C)C)cc2)cc1	TRPC6 inhibitor -5.5 | HEK293 MPD ctr-2 -234% | HEK293 MPD ctr 2-2 inactive | TRPC4 ctr mod -42% | TRPC4/MOR inh 2 40% | TRPC6 block conf 52% | TRPC6 act confirm inactive
O=c1[nH]c(/C=C/c2ccc([N+](=O)[O-])cc2)c([N+](=O)[O-])c(=O)[nH]1	none
O=C(C1COc2ccccc2O1)N1CCN(c2nc3c(F)cc(F)cc3s2)CC1 (stereo unspecified)	TRPC6 inhibitor -8.5 | TRPC4 sel inh 2 inactive | TRPC4 spec inactive | HEK293 MPD ctr 2-1 inactive | HEK293 MPD ctr-1 inactive | TRPC6 block conf inactive | TRPC6 act confirm inactive
Cc1cc(N2CCC(C)CC2)nc2cccc(O)c12	TRPC4 inh -6, TRPC6 inhibitor -8.4 | HEK293 MPD ctr-2 -139% | HEK293 MPD ctr 2-2 inactive | TRPC4 ctr mod -30% | TRPC4/MOR inh 2 86% | TRPC6 block conf inactive | TRPC6 act confirm inactive
CSc1nc(-c2ccccc2)nc(N2CCOCC2)c1C(C)=O	none
CC(=O)c1cccc(Nc2cc(C)nc3ccc(C)cc23)c1	TRPC6 inhibitor -6.6 | TRPC4 sel inh 2 66% | TRPC4 spec -22% | HEK293 MPD ctr 2-1 14% | HEK293 MPD ctr-1 -260% | TRPC6 block conf inactive | TRPC6 act confirm inactive
CN(C)CCN(C(=O)c1ccc2ccccc2c1)c1nc2cc3c(cc2s1)OCCO3	none
CC(C)CN(CCNC(=O)CN1C(=O)COc2ccc(S(=O)(=O)N3CCC(C)CC3)cc21)CC(C)C	none
Clc1cccc(-c2nc(NCCN3CCOCC3)c3ccccc3n2)c1	none
NC(=O)COc1ccc(=O)n(-c2ccccc2)n1	none
